Experimental data as given in ChEMBL document CHEMBL2321826, “Synthesis and antibacterial evaluation of rhodanine-based 5-aryloxy pyrazoles against selected methicillin resistant and quinolone-resistant Staphylococcus aureus (MRSA and QRSA)” (Eur J Med Chem, 2013).
≈ marks a conversion by molar mass, not a printed value.

Columns and labels:
HeLa [1] = experiment: Cytotoxicity against human HeLa cells assessed as cell growth inhibition at 2 ug/ml measured after 48 hrs by MTT assay; assay type: cell-based
Staphylococcus aureus [2] = experiment: Antibacterial activity against methicillin-resistant Staphylococcus aureus CCARM 3167 assessed as bacterial growth inhibition measured during 24 hrs incubation at 37 degC by two-fold serial dilution technique; assay type: functional; settings: CCARM 3167, 24 h
How it was run: (§1)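 Clinical isolates grown to mid-log phase in Mueller-Hinton broth, diluted 1000-fold, inoculated at 10⁵ CFU/mL in MHB in 96-well microtiter plates. Two-fold serial dilutions gave final concentrations of […]. Oxacillin and norfloxacin were the positive controls. Growth was read as absorbance at 650 nm. MIC is the lowest concentration giving complete growth inhibition.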

Staphylococcus aureus [3] = experiment: Antibacterial activity against methicillin-resistant Staphylococcus aureus CCARM 3506 assessed as bacterial growth inhibition measured during 24 hrs incubation at 37 degC by two-fold serial dilution technique; assay type: functional; settings: CCARM 3506, 24 h; how it was run: as §1
HeLa [4] = experiment: Cytotoxicity against human HeLa cells assessed as cell growth inhibition measured after 48 hrs by MTT assay; assay type: cell-based
How it was run: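 HeLa cells grown in DMEM with 10% FBS and penicillin-streptomycin (100 U/mL) at 37 °C in 5% CO2. Cells were split with trypsin at 80-90% confluence and used at passage 3. About 1×10⁴ cells/well were seeded and left overnight to attach. Cells were exposed to compounds for 48 h, then given MTT (5 mg/mL in PBS stock) for 4 h. Medium was removed and formazan read.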

Staphylococcus aureus [5] = experiment: Antibacterial activity against quinolone-resistant Staphylococcus aureus CCARM 3505 assessed as bacterial growth inhibition measured during 24 hrs incubation at 37 degC by two-fold serial dilution technique; assay type: functional; settings: CCARM 3505, 24 h; how it was run: as §1
Staphylococcus aureus [6] = experiment: Antibacterial activity against quinolone-resistant Staphylococcus aureus CCARM 3519 assessed as bacterial growth inhibition measured during 24 hrs incubation at 37 degC by two-fold serial dilution technique; assay type: functional; settings: CCARM 3519, 24 h; how it was run: as §1
Staphylococcus aureus [7] = experiment: Antibacterial activity against methicillin-resistant Staphylococcus aureus assessed as bacterial growth inhibition measured during 24 hrs incubation at 37 degC by two-fold serial dilution technique; assay type: functional; how it was run: as §1
Staphylococcus aureus [8] = experiment: Ratio of oxacillin MIC to compound MIC for Staphylococcus aureus CCARM 3167; assay type: functional
Staphylococcus aureus [9] = experiment: Ratio of norfloxacin MIC to compound MIC for Staphylococcus aureus CCARM 3167; assay type: functional
HeLa [10] = experiment: Cytotoxicity against human HeLa cells assessed as cell growth inhibition at 1 ug/ml measured after 48 hrs by MTT assay; assay type: cell-based

SMILES	Activity (HeLa [1])	MIC (Staphylococcus aureus [2]) [µg/mL]	MIC (Staphylococcus aureus [3]) [µg/mL]	IC50 (HeLa [4]) [µg/mL]	MIC (Staphylococcus aureus [5]) [µg/mL]	MIC (Staphylococcus aureus [6]) [µg/mL]	MIC (Staphylococcus aureus [7]) [µg/mL]	Ratio (Staphylococcus aureus [8])	Ratio (Staphylococcus aureus [9])	Activity (HeLa [10])
Cc1nn(-c2ccccc2)c(Oc2ccc(Br)cc2)c1/C=C1\SC(=S)N([C@@H](CC(C)C)C(=O)O)C1=O	Non-toxic	4 (≈ 6.82 µM)	4 (≈ 6.82 µM)	12.3 (≈ 21 µM)	4 (≈ 6.82 µM)	4 (≈ 6.82 µM)				
Cc1ccc(Oc2c(/C=C3\SC(=S)N(CC(=O)O)C3=O)c(C)nn2-c2ccccc2)cc1		32 (≈ 68.7 µM)	32 (≈ 68.7 µM)		32 (≈ 68.7 µM)	32 (≈ 68.7 µM)				
CCC(C)[C@@H](C(=O)O)N1C(=O)/C(=C/c2c(C)nn(-c3ccccc3)c2Oc2ccc(Br)cc2)SC1=S (some centres undefined)		2 (≈ 3.41 µM)	2 (≈ 3.41 µM)		2 (≈ 3.41 µM)	2 (≈ 3.41 µM)				
CCC(C)[C@@H](C(=O)O)N1C(=O)/C(=C/c2c(C)nn(-c3ccccc3)c2Oc2ccccc2)SC1=S (some centres undefined)		4 (≈ 7.88 µM)	4 (≈ 7.88 µM)		8 (≈ 15.8 µM)	4 (≈ 7.88 µM)				
Cc1nn(-c2ccccc2)c(Oc2ccc3ccccc3c2)c1/C=C1\SC(=S)N(CC(=O)O)C1=O		8 (≈ 15.9 µM)	8 (≈ 15.9 µM)		8 (≈ 15.9 µM)	8 (≈ 15.9 µM)				
Cc1cccc(Oc2c(/C=C3\SC(=S)N(CC(=O)O)C3=O)c(C)nn2-c2ccccc2)c1		16 (≈ 34.4 µM)	16 (≈ 34.4 µM)		32 (≈ 68.7 µM)	16 (≈ 34.4 µM)				
COc1ccc(Oc2c(/C=C3\SC(=S)N([C@H](C(=O)O)C(C)C)C3=O)c(C)nn2-c2ccccc2)cc1		8 (≈ 15.3 µM)	8 (≈ 15.3 µM)		8 (≈ 15.3 µM)	8 (≈ 15.3 µM)				
CCC(C)[C@@H](C(=O)O)N1C(=O)/C(=C/c2c(C)nn(-c3ccccc3)c2Oc2cccc(C(F)(F)F)c2)SC1=S (some centres undefined)		4 (≈ 6.95 µM)	8 (≈ 13.9 µM)		8 (≈ 13.9 µM)	8 (≈ 13.9 µM)				
CCC(C)[C@@H](C(=O)O)N1C(=O)/C(=C/c2c(C)nn(-c3ccccc3)c2Oc2ccccc2Cl)SC1=S (some centres undefined)		2 (≈ 3.69 µM)	4 (≈ 7.38 µM)		4 (≈ 7.38 µM)	4 (≈ 7.38 µM)				
Cc1nn(-c2ccccc2)c(Oc2ccc(Cl)cc2Cl)c1/C=C1\SC(=S)N(CC(=O)O)C1=O		4 (≈ 7.69 µM)	8 (≈ 15.4 µM)		8 (≈ 15.4 µM)	8 (≈ 15.4 µM)				
CCC(C)[C@@H](C(=O)O)N1C(=O)/C(=C/c2c(C)nn(-c3ccccc3)c2Oc2ccc(Cl)cc2)SC1=S (some centres undefined)		2 (≈ 3.69 µM)	4 (≈ 7.38 µM)		4 (≈ 7.38 µM)	4 (≈ 7.38 µM)				
O=C(O)CN1C(=O)/C(=C/c2cn(-c3ccccc3)nc2-c2ccc(Cl)cc2Cl)SC1=S							4 (≈ 8.16 µM)			
CCC(C)[C@@H](C(=O)O)N1C(=O)/C(=C/c2c(C)nn(-c3ccccc3)c2Oc2ccc(C)cc2C)SC1=S (some centres undefined)		2 (≈ 3.73 µM)	2 (≈ 3.73 µM)		2 (≈ 3.73 µM)	2 (≈ 3.73 µM)				
CCC(C)[C@@H](C(=O)O)N1C(=O)/C(=C/c2c(C)nn(-c3ccccc3)c2Oc2ccccc2OC)SC1=S (some centres undefined)		16 (≈ 29.8 µM)	16 (≈ 29.8 µM)		16 (≈ 29.8 µM)	16 (≈ 29.8 µM)				
Cc1nn(-c2ccccc2)c(Oc2cccc(Cl)c2)c1/C=C1\SC(=S)N(CC(=O)O)C1=O		16 (≈ 32.9 µM)	16 (≈ 32.9 µM)		8 (≈ 16.5 µM)	16 (≈ 32.9 µM)				
CCC(C)[C@@H](C(=O)O)N1C(=O)/C(=C/c2c(C)nn(-c3ccccc3)c2Cl)SC1=S (some centres undefined)		16 (≈ 35.6 µM)	32 (≈ 71.1 µM)		16 (≈ 35.6 µM)	32 (≈ 71.1 µM)				
CCC(C)[C@@H](C(=O)O)N1C(=O)/C(=C/c2c(C)nn(-c3ccccc3)c2Oc2ccc(Cl)cc2Cl)SC1=S (some centres undefined)		1 (≈ 1.73 µM)	1 (≈ 1.73 µM)	6.43 (≈ 11.2 µM)	2 (≈ 3.47 µM)	2 (≈ 3.47 µM)		64	8	Non-toxic
Cc1ccccc1Oc1c(/C=C2\SC(=S)N([C@H](C(=O)O)C(C)C)C2=O)c(C)nn1-c1ccccc1		4 (≈ 7.88 µM)	8 (≈ 15.8 µM)		8 (≈ 15.8 µM)	8 (≈ 15.8 µM)				
CCC(C)[C@@H](C(=O)O)N1C(=O)/C(=C/c2c(C)nn(-c3ccccc3)c2Oc2ccc(C)cc2)SC1=S (some centres undefined)		2 (≈ 3.83 µM)	4 (≈ 7.67 µM)		4 (≈ 7.67 µM)	4 (≈ 7.67 µM)				
